Key:
Format in all cases: functional
HL-60 = experiment: In vitro inhibitory activity against leukemia HL-60(TB) cancer cell line; settings: Homo sapiens
How it was run: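 Tested in the NCI in vitro disease-oriented human tumour cell line screen. Growth inhibition was read from dose-response curves and reported as log GI50, the compound concentration that inhibits cell growth by 50%.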

COLO 205 = experiment: In vitro inhibitory activity against colon COLO-205 cancer cell line; settings: Homo sapiens
How it was run: (§1)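 Tested in the National Cancer Institute's in vitro disease-oriented tumor cell line screen. Dose-response curves were recorded for each cell line, and values are reported as log GI50, the compound concentration that inhibits cell growth by 50%.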

IGROV-1 = experiment: In vitro inhibitory activity against ovarain IGROV1 cancer cell line; settings: Homo sapiens; how it was run: as §1
HCT-116 = experiment: In vitro inhibitory activity against colon HCT116 cancer cell line; settings: Homo sapiens; how it was run: as §1
[1] = In vitro inhibitory activity against small cell lung DMS 114 cancer cell line; settings: Homo sapiens, Cancer cell lines; how it was run: as §1
OVCAR-3 = experiment: In vitro inhibitory activity against ovarain OVCAR-3 cancer cell line; settings: Homo sapiens; how it was run: as §1
U-251 = experiment: In vitro inhibitory activity against CNS U-251 cancer cell line; settings: Homo sapiens; how it was run: as §1
K562 = experiment: In vitro inhibitory activity against leukemia K-562 cancer cell line; settings: Homo sapiens; how it was run: as §1
UACC-62 = experiment: In vitro inhibitory activity against melanoma UACC-62 cancer cell line; settings: Homo sapiens; how it was run: as §1
SF-539 = experiment: In vitro inhibitory activity against CNS SF-539 cancer cell line; settings: Homo sapiens; how it was run: as §1
[2] = In vitro inhibitory activity against small cell lung DMS 273 cancer cell line; settings: Homo sapiens, Cancer cell lines; how it was run: as §1
ACHN = experiment: In vitro inhibitory activity against renal ACHN cancer cell line; settings: Homo sapiens; how it was run: as §1
NCI-H522 = experiment: In vitro inhibitory activity against non small lung […]H522 cancer cell line; settings: Homo sapiens; how it was run: as §1
HOP-92 = experiment: In vitro inhibitory activity against non small lung HOP-92 cancer cell line; settings: Homo sapiens; how it was run: as §1
RXF 393 = experiment: In vitro inhibitory activity against renal RXF-393 cancer cell line; settings: Homo sapiens; how it was run: as §1
Malme-3M = experiment: In vitro inhibitory activity against melanoma MALME-3M cancer cell line; settings: Homo sapiens; how it was run: as §1
MDA-N = experiment: In vitro inhibitory activity against breast MDA-N cancer cell line; settings: Homo sapiens; how it was run: as §1
DU-145 = experiment: In vitro inhibitory activity against prostate DU-145 cancer cell line; settings: Homo sapiens; how it was run: as §1
PC-3 = experiment: In vitro inhibitory activity against prostate PC-3 cancer cell line; settings: Homo sapiens; how it was run: as §1
MCF7 = experiment: In vitro inhibitory activity against breast MCF-7 cancer cell line; settings: Homo sapiens; how it was run: as §1

Compound | GI50 (HL-60) | GI50 (COLO 205) | GI50 (IGROV-1) | GI50 (HCT-116) | GI50 [1] | GI50 (OVCAR-3) | GI50 (U-251) | GI50 (K562) | GI50 (UACC-62) | GI50 (SF-539) | GI50 [2] | GI50 (ACHN) | GI50 (NCI-H522) | GI50 (HOP-92) | GI50 (RXF 393) | GI50 (Malme-3M) | GI50 (MDA-N) | GI50 (DU-145) | GI50 (PC-3) | GI50 (MCF7)
O=C(Cc1ccccc1F)NC1=C(Cl)C(=O)c2ccccc2C1=O | 282 nM | 1910 nM | 676 nM | 427 nM | 174 nM | 933 nM | 331 nM | 295 nM | 331 nM | 240 nM | 1290 nM | 479 nM | 214 nM | 1100 nM | 166 nM | 1700 nM |  |  |  | 
CC/N=C1/C(=O)c2ccccc2C(O)=C1NC(=O)c1cc(OC)cc(OC)c1 | 407 nM | 3470 nM | 1550 nM | 417 nM |  | 525 nM | 525 nM | 490 nM | 355 nM | 1910 nM |  | 977 nM | 372 nM | 1120 nM | 324 nM | 776 nM | 120 nM | 2690 nM | 380 nM | 372 nM
CCn1c(C)nc2c1C(=O)c1ccccc1C2=O | 16600 nM | 355 nM | 2040 nM | 1230 nM | 275 nM | 50.1 nM | 1910 nM | 1660 nM | 4900 nM | 2690 nM | 1660 nM |  | 240 nM | 1620 nM | 27500 nM | 2510 nM |  |  |  | 676 nM

From ChEMBL document CHEMBL1129540, “Synthesis and cytotoxicity of 1,2-disubstituted naphth[2,3-d]imidazole-4,9-diones and related compounds” (1996)
